Bioassay records: PubChem BioAssay, Sanford-Burnham Center for Chemical Genomics
Rpn11 block = inhibitors of human proteasome Rpn11. human 26S proteasome, Ub4-pepOG fluorescence polarization; 20S core pre-blocked with epoxomicin. 360,000 tested, 0.59% active. inhibition, % at 20 µM. AID 588493;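 active = inhibition at 20 µM, scaled to each plate's controls, above about 33%, limit read from the data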
STEP inh = inhibitors of human striatal-enriched phosphatase STEP; AID 588621; recombinant STEP, OMFP fluorogenic substrate, fluorescence; 360,000 tested, 0.25% active; inhibition, % at 20 µM;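 active = inhibition at 20 µM, scaled per plate between control wells, above about 37%, limit read from the data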;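 also: 0% = DMSO with enzyme and substrate and 100% = substrate only without enzyme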
Target sequence (P54829 whole entry, looked up): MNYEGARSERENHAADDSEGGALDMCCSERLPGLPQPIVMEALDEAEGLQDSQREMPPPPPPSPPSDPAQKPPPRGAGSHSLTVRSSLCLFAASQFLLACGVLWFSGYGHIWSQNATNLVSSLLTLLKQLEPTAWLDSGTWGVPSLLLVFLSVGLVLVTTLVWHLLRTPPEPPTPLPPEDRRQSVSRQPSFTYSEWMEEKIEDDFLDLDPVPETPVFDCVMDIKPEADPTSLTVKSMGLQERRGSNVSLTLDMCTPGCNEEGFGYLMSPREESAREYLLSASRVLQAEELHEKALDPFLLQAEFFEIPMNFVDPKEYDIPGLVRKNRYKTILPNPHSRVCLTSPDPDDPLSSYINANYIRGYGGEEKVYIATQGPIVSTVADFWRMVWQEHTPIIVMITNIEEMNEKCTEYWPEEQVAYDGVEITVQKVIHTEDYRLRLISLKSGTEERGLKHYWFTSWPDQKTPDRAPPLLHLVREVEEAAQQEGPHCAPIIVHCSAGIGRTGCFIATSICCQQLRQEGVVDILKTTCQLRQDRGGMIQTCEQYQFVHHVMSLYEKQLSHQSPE
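Test system: STEP tyrosine phosphatase / Reagent: OMFP at 25 µM / Doses: 20 µM, 1% DMSO / Read-out: percent inhibition scaled to no-enzyme and uninhibited-enzyme controls, plate-pattern corrected / Detection: FITC-channel fluorescence of OMFP product / Medium: Bis-Tris buffer pH 6.0, 2.5 mM DTT, 0.005% Tween 20 / Schedule: 20 min at room temperature, dark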
LMPTP block = blocks human LMPTP phosphatase. recombinant LMPTP-A, OMFP fluorogenic substrate, fluorescence intensity. inhibition, % at 20 µM. 360,000 tested, 0.22% active. AID 651560;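 active = compounds that cut the enzyme signal by at least half of the control window in the single-dose screen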;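 also: plate controls were DMSO wells with enzyme plus substrate for no effect and substrate without enzyme for full effect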
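Assay system: LMPTP-A phosphatase enzyme | Input: 0.625 nM enzyme | Also added: Fluorogenic phosphatase substrate OMFP at 400 µM final | Compound dosing: One test concentration per compound, 20 µM, with 3% DMSO overall | Schedule: 50 min enzyme reaction at room temperature, protected from light | Signal: Fluorescence intensity | Benchmarks: no-enzyme and uninhibited controls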
Scp-1 inhibitor = Scp-1 (human) phosphatase inhibition | Q9GZU7 | Recombinant Scp1, phosphopeptide, malachite green phosphate absorbance | inhibition, % at 20 µM | 340,000 tested, 0.88% active | AID 493091;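 active = inhibition above about 50% at 20 µM, limit read from the data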;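 also: plate controls were DMSO wells with enzyme for no effect and wells lacking enzyme for full effect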
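Times: enzyme reaction 45 min at room temperature, colour 5 min, stabilisation 30 min. Material: SCP-1 catalytic fragment, aa 76-261. Medium: Acidic Tris acetate buffer with magnesium and detergent. Signal: colorimetric free-phosphate detection, absorbance 630 nm. Read-out basis: % inhibition of SCP-1 phosphate liberation. Reagent: Phosphorylated 17-residue peptide substrate.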
SUMO1 PPI mod = SUMO1-SIM interaction modulation | P63165 | SUMO1 binding to a labelled peptide, TR-FRET, 1 h | inhibition, % at 20 µM | 360,000 tested, 0.33% active | AID 602429; in the data active = inhibition above about 37%
DNMT1 inh = DNMT1 (human) enzyme inhibition; P26358; DNMT1 molecular beacon, Hinp1I cleavage, fluorescence; inhibition (reported as % activation of signal), % at 10 µM; 360,000 tested, 0.83% active; AID 588458; in the data active = inhibition above about 50%
Starred values were filed as active, the others as inactive; i = inactive; x = no result given; + = active, no number; ! = a repeat was not active. Most compounds without a hit are left out; they make up all but 2.3% or so of the library.

SMILES	Rpn11 block	STEP inh	LMPTP block	Scp-1 inhibitor	SUMO1 PPI mod	DNMT1 inh
CCOc1ccccc1-n1nnnc1SCC(=O)N(C)C1CCS(=O)(=O)C1 (configuration not stated)	2	-3	-11	x	-36	-3
CCN(CC)c1ccc2cc(-c3nc4ccccc4n3C)c(=O)oc2c1	9	-17	0	-8	-8	15
CC(C)C(C(=O)NC1CCCC1)N1CCN(c2ncccc2C#N)CC1 (configuration not stated)	x	x	-2	x	0	x
Cc1ccc(NC(=O)c2oc3ccccc3c2COC(C)C)cc1S(=O)(=O)N1CCOCC1	4	-2	2	-8	-2	4
COc1ccccc1-c1noc(CCC(=O)NC2CCCC2)n1	-13	5	0	-5	-1	-2
Cc1c(C)[n+](=O)c(C)c(C)n1[O-]	0	-1	-1	-10	-5	5
CC1(C)C[C@H]2C3=CCC4[C@@]5(C)CC[C@H](O)[C@](C)(CO)C5CC[C@@]4(C)[C@]3(C)C[C@H]3O[C@@H]1[C@H](O)[C@]32CO (some centres not stated)	4	-3	-1	-4	47*	5
Cc1ccc2c(c1)c(/C=C/c1cc[n+](C)cc1)c(C)n2C	x	-19	13	54*	-269	23
N#C/C(=C/c1ccc(-c2cc([N+](=O)[O-])ccc2Cl)o1)C(N)=O	-1	8	34	45	39*	39
CN(c1cccc(NC(=O)c2ccc(C(C)(C)C)cc2)c1)S(C)(=O)=O	4	2	1	-3	44*	7
CCOC(=O)C1=C(COc2ccccc2)NC(=O)NC1c1ccc(Cl)cc1 (configuration not stated)	3	-3	-1	50	69*	4
O=C1C=CC2=C3c4cc(O)c(O)cc4CC3(O)COC2=C1O (configuration not stated)	x	11	67*	42	58*	91*
CC1(C(=O)NS(=O)(=O)c2ccc(C#N)cc2)CCN1C(=O)Cc1ccccc1Cl (configuration not stated)	3	-3	-1	x	2	-2
C[n+]1c2cc(N)ccc2cc2ccc(N)cc21	-218	i	8	-1	78*!	+
CO[C@@]1(NC(=O)C2SC(=C(C(N)=O)C(=O)O)S2)C(=O)N2C(C(=O)O)=C(CSc3nnnn3C)CS[C@@H]21 (some centres not stated)	-4	-2	-1	42	6	11
Cc1cc(Nc2ccccc2C(=O)O)n(-c2cccc(Cl)c2)n1	-6	-1	-1	-7	42*	2
Cc1cccc(N2C(=O)CC(Sc3nc(-c4ccccc4)c4cc(Cl)ccc4n3)C2=O)c1 (configuration not stated)	3	-1	1	-7	44*	-5
C(=N\Nc1nc2ccccc2[nH]1)/c1ccncc1	-4	0	2	-3	-10	0
COc1ccc(/C=C(\C#N)C(=O)Nc2cccnc2)cc1	1	0	-2	-1	-19	5
O=c1cc(CN2CCN(Cc3ccccc3)CC2)c2ccc(O)c(O)c2o1	-22	4	55*	29	-9	4
O=Nc1c2cc(-c3ccccc3)[nH]nc-2c2ccccc12	4	7	5	62*	13	26
CCc1ccc(Nc2n[n+](-c3ccccc3)c(-c3ccc(N(CC)CC)cc3)s2)cc1	x	-5	4	9	-71	68*
Cc1cc(C(=O)O)ccc1-c1ccc(/C=C2\SC(=O)N(CC(=O)Nc3ccc4c(c3)OCO4)C2=O)o1	18	64*	80*	x	73*	101*
O=C(N/N=C/c1cccnc1)c1ccc(Cl)c(Cl)c1	-4	-1	-2	-13	-15	0
O=C(Nc1ccn(CCCNCCCN2CCCC2=O)c(=O)n1)OCc1ccccc1	3	-2	-2	-8	-1	2
CC1CCCC1/C(=N/O)c1ccccc1 (configuration not stated)	2	0	0	-17	1	2
COc1ccc(NS(=O)(=O)c2cc(N=Nc3c(O)[nH]c(=O)[nH]c3=O)ccc2OC)cc1Br	7	2	1	x	-28	-9
CCOC(=O)c1c2c(n(Cc3ccccc3)c1C)C(=O)C(=O)c1ccccc1-2	-20	2	14	-8	16	93*
O=C(O)c1cc2c(s1)-c1ccccc1CC2	2	-5	-1	-7	-8	1
